Consider four compounds from PMC65698 (BMC Pharmacology, 2002).

The subject of one data set is L1210/CPA cells. Conditions: 50 μM DEAB in vitro; cited from earlier work.
Data set [1] has as its system HL-60 cells. Briefly: HL-60 cell differentiation assay. The data set is classed as cell-based, human. An outline of the steps: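 HL-60 cells grown in RPMI-1640 with 15% FBS, 50 U/mL penicillin and 0.5 mg/mL streptomycin; subcultured and treated at 2 × 10^5 cells/mL. Test compound added in DMSO or ethanol, with no media change or washout; 1 μM retinoic acid used as a reference retinoid. Aliquots mixed 1:1 with a solution of 1.0% BSA, 0.2% NBT and 1.0 μg/mL TPA, then incubated 45 min at 37°C. Purple-precipitate-positive cells scored by bright-field microscopy in a counting chamber; two observers each counted two fields of ≥200 cells per well.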

In a further data set the test system is ALDH1A1. The note with it: dipropyl vs diethyl analog; cited from earlier work.
In another data set the target is T1, mouse ALDH1A1 (Mus musculus, UniProt P24549).
T1 sequence (P24549 1-501): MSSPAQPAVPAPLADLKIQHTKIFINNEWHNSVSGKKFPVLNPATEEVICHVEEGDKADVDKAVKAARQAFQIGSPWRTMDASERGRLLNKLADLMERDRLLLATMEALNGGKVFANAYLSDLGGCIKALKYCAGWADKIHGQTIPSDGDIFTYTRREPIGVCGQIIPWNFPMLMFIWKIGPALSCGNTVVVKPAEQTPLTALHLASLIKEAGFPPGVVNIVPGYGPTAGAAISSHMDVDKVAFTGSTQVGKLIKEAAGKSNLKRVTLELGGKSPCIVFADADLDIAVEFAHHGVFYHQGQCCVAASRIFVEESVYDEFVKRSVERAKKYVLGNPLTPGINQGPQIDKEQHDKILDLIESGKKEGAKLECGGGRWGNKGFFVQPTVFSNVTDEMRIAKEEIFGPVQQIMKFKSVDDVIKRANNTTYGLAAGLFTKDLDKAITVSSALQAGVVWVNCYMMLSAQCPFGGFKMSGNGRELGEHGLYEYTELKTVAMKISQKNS
The data set is classed as biochemical. The note with it: IC50 of DPAB, substrate propanal, 1 mM NAD, pH 8.4, mean ± average deviation.

Another data set addresses T2, human ALDH1A1 (Homo sapiens, UniProt P00352).
T2 sequence (P00352 1-501): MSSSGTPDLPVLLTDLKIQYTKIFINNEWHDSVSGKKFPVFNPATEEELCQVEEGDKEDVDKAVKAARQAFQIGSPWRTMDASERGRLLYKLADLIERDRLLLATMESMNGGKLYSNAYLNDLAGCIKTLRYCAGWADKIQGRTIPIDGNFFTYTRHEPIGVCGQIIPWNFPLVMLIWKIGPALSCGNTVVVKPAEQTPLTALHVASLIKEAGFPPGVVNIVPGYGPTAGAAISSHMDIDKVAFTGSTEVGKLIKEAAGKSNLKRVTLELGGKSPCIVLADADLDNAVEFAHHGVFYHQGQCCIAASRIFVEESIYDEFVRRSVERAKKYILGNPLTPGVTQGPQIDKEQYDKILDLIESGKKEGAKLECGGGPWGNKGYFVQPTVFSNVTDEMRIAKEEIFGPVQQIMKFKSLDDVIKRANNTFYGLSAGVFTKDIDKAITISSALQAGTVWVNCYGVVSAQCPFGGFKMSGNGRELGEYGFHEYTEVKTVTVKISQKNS
The data set is classed as biochemical. The note with it: IC50 of DPAB, substrate propanal, 1 mM NAD, pH 8.4, mean ± average deviation.

In data set [2] the test system is HL-60 cells. Briefly: HL-60 cell survival by Trypan blue dye exclusion. The data set is classed as cell-based, human. Conditions: up to 144 hours. An outline of the steps:
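HL-60 cells grown in RPMI-1640 with 15% FBS and penicillin/streptomycin, seeded at 2 × 10^5 cells/mL. Exposed to test compound (in DMSO or ethanol) for up to 144 h without media replacement or washout. Survival assessed by Trypan blue dye exclusion.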

Data set [3] in a line: HPLC assay for stability of retinal in culture media. In kind it is physicochemical. The note with it: 10 μM retinal in RPMI 1640 plus 15% fetal bovine serum, 37°C, day 6, no cells. The essentials: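 Retinal (10 μM) incubated in cell-free RPMI 1640 with 15% FBS at 37°C for six days. Media sampled every 24 h and extracted with 50% butanol:50% acetonitrile (v/v): vortexed 60 s, centrifuged 2 min at 16,000 × g. Organic layer diluted 1:5 in acetonitrile and run on reverse-phase C18 HPLC. Retinal and retinoic acid detected at 360 nm (retention 10.0 and 7.7 min).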

Regarding `CCN(CC)c1ccc(C=O)cc1` [DEAB, 4-(N, N-diethylamino) benzaldehyde], the “Effect on resistance of L1210/CPA cells to 4-HC” value in the data set with L1210/CPA cells is reported as “abolished the tumor cells' resistance to 4-HC”.
A word on the IC50: it is the concentration that gives 50% inhibition. On to `CCCN(CCC)c1ccc(C=O)cc1` [DPAB, 4-(N,N-dipropylamino)benzaldehyde], for which the “Effect on induction of differentiation by retinoic acid” value in the data set on HL-60 cells [1] (1 μM retinoic acid + 50 μM DPAB) was “did not alter the induction of differentiation by retinoic acid”. The “Efficacy for inhibition of ALDH1A1 relative to DEAB” value with ALDH1A1 is on record as 10 fold. Moreover, the IC50 at mouse ALDH1A1 turned out to be 40 ± 10 nM; against human ALDH1A1, 140 ± 40 nM. Also, the “Effect on cell viability” value in the data set with HL-60 cells [2] is “nor did it affect cell viability”.
`CC1=C(/C=C/C(C)=C/C=C/C(C)=C/C=O)C(C)(C)CCC1` [all-trans retinal]: in the data set on HL-60 cells [1] (exposure to 1 μM for 96 hours), the “Differentiation expressed as equivalent retinoic acid concentration” value fell in the range of 0.05 to 0.1 µM. Further, the “Retinal oxidized to retinoic acid in culture media” value in data set [3] is given as “less than 1%”.
For `CC1=C(/C=C/C(C)=C/C=C/C(C)=C/C(=O)O)C(C)(C)CCC1` [retinoic acid, all-trans retinoic acid], in the data set on HL-60 cells [1] (continuous exposure to 1 μM for 96 hours), the “Cells differentiated to granulocytes (positive NBT staining)” value is recorded as around 40%.
